Our source for the inhibition and MIC90 values is ChEMBL document CHEMBL1146217, “Growth inhibition of Mycobacterium bovis, Mycobacterium tuberculosis and Mycobacterium avium in vitro: effect of 1-beta-D-2'-arabinofuranosyl and 1-(2'-deoxy-2'-fluoro-beta-D-2'-ribofuranosyl) pyrimidine nucleoside analogs” (J Med Chem, 2007).

Format in all cases: functional
Conditions in all cases: variant bovis BCG

Experiment [1] deals with Mycobacterium tuberculosis. Description: Antimycobacterial activity against Mycobacterium bovis BCG at 100 ug/mL by microplate Alamar blue assay. The essentials: (§1)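 MABA with M. bovis BCG, M. tuberculosis H37Ra or M. avium ATCC 25291. DMSO stocks (10 mg/mL) diluted in 7H9GC; final inoculum 2.5 × 10⁵ CFU/mL. Incubated 6 days, then alamar blue plus Tween 80 added and read by fluorescence after about 24 h. […]. Tested in triplicate at 100, 50, 10 and 1 µg/mL; two experiments, mean reported.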

In experiment [2] the test system is Mycobacterium tuberculosis. Description: Antimycobacterial activity against Mycobacterium bovis BCG at 50 ug/mL by microplate Alamar blue assay. The method, boiled down: as §1
Experiment [3] concerns Mycobacterium tuberculosis. Kind of experiment: Antimycobacterial activity against Mycobacterium bovis BCG by microplate Alamar blue assay. The essentials:
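Same alamar blue microplate setup (7H9GC, 2.5 × 10⁵ CFU/mL, 6 days, then dye read after about 24 h), using 2-fold compound dilutions. MIC90 is the lowest concentration giving about 90% inhibition relative to bacteria-only wells after background subtraction. Visual MIC is the lowest concentration preventing the blue-to-pink change.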

In experiment [4] the test system is Mycobacterium tuberculosis. Description: Antimycobacterial activity against Mycobacterium bovis BCG at 1ug/mL by microplate Alamar blue assay. The method, boiled down: as §1
Experiment [5] deals with Mycobacterium tuberculosis. Description: Antimycobacterial activity against Mycobacterium bovis BCG at 10 ug/mL by microplate Alamar blue assay. The method, boiled down:
as §1

The structures appear in SMILES notation. In brackets after ≈: the same amount, converted by molar mass.

In experiment [1], `CCOC(=O)/C=C/c1cn([C@@H]2O[C@H](CO)[C@@H](O)[C@@H]2O)c(=O)[nH]c1=O` came in with an inhibition at 100 µg/mL of 0%.

`O=c1[nH]c(=O)n([C@@H]2O[C@H](CO)[C@@H](O)[C@@H]2O)cc1Br` returned an inhibition at 100 µg/mL in experiment [1] of 0%.

Regarding `CCCCCC#Cc1cn([C@@H]2O[C@H](CO)[C@@H](O)[C@H]2F)c(=O)[nH]c1=O`, 100 µg/mL produced 50% inhibition in experiment [1].

Regarding `O=c1[nH]c(=O)n([C@@H]2O[C@H](CO)[C@@H](O)[C@@H]2O)cc1C(O)C(Cl)Cl` (some centres not stated), 100 µg/mL produced 0% inhibition in experiment [1].

In experiment [1], `O=c1[nH]c(=O)n([C@@H]2O[C@H](CO)[C@@H](O)[C@H]2F)cc1Cl` returned an inhibition at 100 µg/mL of 50%. For the same compound, the inhibition at 50 µg/mL in experiment [2] was 50%.

Regarding `CO[C@H]1/C=C/O[C@@]2(C)Oc3c(C)c(O)c4c(O)c(c(/C=N/N5CCN(C)CC5)c(O)c4c3C2=O)NC(=O)/C(C)=C\C=C\[C@H](C)[C@H](O)[C@@H](C)[C@@H](O)[C@@H](C)[C@H](OC(C)=O)[C@@H]1C` [RIFAMPIN], the MIC90 in experiment [3] was 0.5 µg/mL (≈ 0.608 µM).

Compound `O=C(O)C(I)C(O)c1cn([C@@H]2O[C@H](CO)[C@@H](O)[C@H]2F)c(=O)[nH]c1=O` (some centres not stated) registered an inhibition at 100 µg/mL in experiment [1] of 0%.

Compound `CCCCCC#Cc1cn([C@@H]2O[C@H](CO)[C@@H](O)[C@@H]2O)c(=O)[nH]c1=O` had an inhibition at 100 µg/mL in experiment [1] of 25%.

With `O=C(O)/C=C/c1cn([C@@H]2O[C@H](CO)[C@@H](O)[C@H]2F)c(=O)[nH]c1=O`, the inhibition at 100 µg/mL in experiment [1] amounted to 0%.

In experiment [1], `CCOC(=O)C(Cl)C(O)c1cn([C@@H]2O[C@H](CO)[C@@H](O)[C@H]2F)c(=O)[nH]c1=O` (some centres not stated) came in with an inhibition at 100 µg/mL of 0%.

For the compound `O=c1[nH]c(=O)n([C@@H]2O[C@H](CO)[C@@H](O)[C@@H]2O)cc1C(O)C(Br)Br` (some centres not stated), 100 µg/mL produced 0% inhibition in experiment [1].

`CCCCCCCCC#Cc1cn([C@@H]2O[C@H](CO)[C@@H](O)[C@H]2F)c(=O)[nH]c1=O` came in with an MIC90 in experiment [3] of 50 µg/mL (≈ 131 µM). For the same compound, in experiment [4], the inhibition at 1 µg/mL turned out to be 30%. Also, testing at 100 µg/mL in experiment [1] gave an inhibition of 100%. In addition, the inhibition at 50 µg/mL in experiment [2] is 75%. Moreover, in experiment [5], the inhibition at 10 µg/mL stood at 50%.

In experiment [1], `COC(CI)c1cn([C@@H]2O[C@H](CO)[C@@H](O)[C@@H]2O)c(=O)[nH]c1=O` (some centres not stated) had an inhibition at 100 µg/mL of 0%.

For the compound `O=c1[nH]c(=O)n([C@@H]2O[C@H](CO)[C@@H](O)[C@@H]2O)cc1C(O)CI` (some centres not stated), in experiment [1], the inhibition at 100 µg/mL amounted to 0%.

In experiment [1], `Cc1cn([C@@H]2O[C@H](CO)[C@@H](O)[C@@H]2O)c(=O)[nH]c1=S` displayed an inhibition at 100 µg/mL of 0%.

The compound `CCCCCCCCCCC#Cc1cn([C@@H]2O[C@H](CO)[C@@H](O)[C@H]2F)c(=O)[nH]c1=O` had an MIC90 in experiment [3] of 1 µg/mL (≈ 2.44 µM). Besides, at 1 µg/mL the inhibition in experiment [4] was 70%. Moreover, the inhibition at 100 µg/mL in experiment [1] worked out at 100%. This compound also displayed an inhibition at 50 µg/mL in experiment [2] of 100%. The compound also came in with an inhibition at 10 µg/mL in experiment [5] of 100%.

Compound `O=C(O)/C=C/c1cn([C@@H]2O[C@H](CO)[C@@H](O)[C@@H]2O)c(=O)[nH]c1=O` registered an inhibition at 100 µg/mL in experiment [1] of 0%.

Compound `CCCCCCCCCCCC#Cc1cn([C@@H]2O[C@H](CO)[C@@H](O)[C@H]2F)c(=O)[nH]c1=O` showed an MIC90 in experiment [3] of 1 µg/mL (≈ 2.36 µM). This compound had an inhibition at 1 µg/mL in experiment [4] of 90%. Testing at 100 µg/mL in experiment [1] gave an inhibition of 100%. The compound further came in with an inhibition at 50 µg/mL in experiment [2] of 100%. In experiment [5], this compound returned an inhibition at 10 µg/mL of 100%.

The compound `CCCCCCCCCCCCC#Cc1cn([C@@H]2O[C@H](CO)[C@@H](O)[C@H]2F)c(=O)[nH]c1=O` came in with an MIC90 in experiment [3] of 10 µg/mL (≈ 22.8 µM). For the same compound, at 100 µg/mL the inhibition in experiment [1] was 100%. In experiment [2], this compound yielded an inhibition at 50 µg/mL of 100%. Further, the inhibition at 10 µg/mL in experiment [5] came to 50%.

For the compound `CCCc1ccc(C#Cc2cn([C@@H]3O[C@H](CO)[C@@H](O)[C@@H]3O)c(=O)[nH]c2=O)cc1`, in experiment [3], the MIC90 turned out to be 100 µg/mL (≈ 259 µM). This compound also gave an inhibition at 100 µg/mL in experiment [1] of 100%. The same compound yielded an inhibition at 50 µg/mL in experiment [2] of 50%.

In experiment [1], `O=c1[nH]c(=S)ccn1[C@@H]1O[C@H](CO)[C@@H](O)[C@H]1F` gave an inhibition at 100 µg/mL of 25%.

Turning to `CCOC(=O)/C=C/c1cn([C@@H]2O[C@H](CO)[C@@H](O)[C@H]2F)c(=O)[nH]c1=O`, in experiment [1], the inhibition at 100 µg/mL stood at 0%.

For the compound `O=c1[nH]c(=O)n([C@@H]2O[C@H](CO)[C@@H](O)[C@@H]2O)cc1Cl`, in experiment [1], the inhibition at 100 µg/mL came out at 0%.

Consider `CCOC(=O)C(Br)C(O)c1cn([C@@H]2O[C@H](CO)[C@@H](O)[C@H]2F)c(=O)[nH]c1=O` (some centres not stated), for which testing at 100 µg/mL in experiment [1] gave an inhibition of 0%.

In turn, `O=c1[nH]c(=O)n([C@@H]2O[C@H](CO)[C@@H](O)[C@H]2F)cc1Br` displayed an inhibition at 100 µg/mL in experiment [1] of 0%.

On to `CCCCCCCCCCCC#Cc1cn([C@@H]2O[C@H](CO)[C@@H](O)[C@@H]2O)c(=O)[nH]c1=O`, for which the MIC90 in experiment [3] amounted to 10 µg/mL (≈ 23.7 µM). Moreover, the inhibition at 100 µg/mL in experiment [1] amounted to 100%. Further, the inhibition at 50 µg/mL in experiment [2] was found to be 100%. In experiment [5], this compound displayed an inhibition at 10 µg/mL of 50%.

Compound `CCCCCCCCCCC#Cc1cn([C@@H]2O[C@H](CO)[C@@H](O)[C@@H]2O)c(=O)[nH]c1=O` had an MIC90 in experiment [3] of 1 µg/mL (≈ 2.45 µM). Besides, at 1 µg/mL the inhibition in experiment [4] was 75%. In addition, the inhibition at 100 µg/mL in experiment [1] worked out at 100%. In addition, the inhibition at 50 µg/mL in experiment [2] turned out to be 100%. The compound further registered an inhibition at 10 µg/mL in experiment [5] of 100%.

As to `CCCCCCCCCCCCC#Cc1cn([C@@H]2O[C@H](CO)[C@@H](O)[C@@H]2O)c(=O)[nH]c1=O`, the MIC90 in experiment [3] was 10 µg/mL (≈ 22.9 µM). In addition, the inhibition at 100 µg/mL in experiment [1] was determined as 100%. In addition, in experiment [2], the inhibition at 50 µg/mL is 100%. Besides, at 10 µg/mL the inhibition in experiment [5] was 50%.

On to `O=c1[nH]c(=S)ccn1[C@@H]1O[C@H](CO)[C@@H](O)[C@@H]1O`, for which, in experiment [1], the inhibition at 100 µg/mL worked out at 0%.

Take `CCCCCCCCC#Cc1cn([C@@H]2O[C@H](CO)[C@@H](O)[C@@H]2O)c(=O)[nH]c1=O`: the MIC90 in experiment [3] is 100 µg/mL (≈ 263 µM). In experiment [1], this compound displayed an inhibition at 100 µg/mL of 100%. Moreover, the inhibition at 50 µg/mL in experiment [2] is 50%. The inhibition at 10 µg/mL in experiment [5] came to 30%.

In experiment [1], `Cc1cn([C@@H]2O[C@H](CO)[C@@H](O)[C@H]2F)c(=O)[nH]c1=S` returned an inhibition at 100 µg/mL of 25%.
